A selection: hits, their analogues and other compounds. The true share with any hit is near 1.5%.
proCasp3 act = activates human procaspase-3. P42574. recombinant procaspase-3 D3A, Ac-DEVD-pNA absorbance 405 nm. activation, % at 8.5 µM. 330,000 compounds, 0.11% hits;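 active = activation above the mean of all tested compounds plus 3 SD, cut at about 21% in these data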;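 also: 0% = DMSO alone and 100% = DMSO wells spiked with extra 5 µM PC-3 D3A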
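assay system = Procaspase-3 D3A mutant | signal = absorbance at 405 nm, 0 and 120 min | times = 1 h preincubation plus 2 h reaction at 25 °C | repeats = single replicate | read-out = % activation between DMSO and enzyme-spiked controls | medium = Zinc-free HEPES saline buffer with Triton X-100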
MsrA inh = inhibits bovine methionine sulfoxide reductase A | purified bovine MsrA, absorbance read-out | inhibition, % at 15.5 µM | 360,000 compounds, 0.75% hits;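 also: 0% = vehicle wells with enzyme and 100% = reference inhibitor wells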
TbMetRS inhib = blocks T. brucei methionyl-tRNA synthetase activity. purified T. brucei MetRS, ATP depletion, Kinase-Glo luminescence. 360,000 compounds, 0.4% hits. inhibition, % at 11.9 µM;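 active = inhibition above a per-plate cutoff of the control wells' mean inhibition plus 3 SD, cut at about 5.5% in these data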;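 also: 0% = DMSO wells median and 100% = median of wells with control inhibitor compound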
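Measured by: Kinase-Glo luciferase luminescence reporting remaining unconsumed ATP. Material: purified T. brucei MetRS enzyme. Doses: 11.9 µM compound single dose, 0.9% DMSO. Medium: HEPES buffer containing pyrophosphatase, BSA, spermine, DTT. Times: 15 min preincubation, 2 h reaction, all 25 °C. Reagent: methionine, ATP and bulk E. coli tRNA.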
procasp7 counter = activates human procaspase-7, counter-screen for procaspase-3 activators. P55210. recombinant procaspase-7, Ac-DEVD-pNA absorbance 405 nm; D23A/D198A/D206A triple mutant, cannot self-cleave; scale: DMSO 0, 5 µM enzyme 100. activation, % at 8.5 µM. 330,000 compounds, 0.093% hits;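 active = percent activation above the screen-wide mean plus 3 SD, cut at about 25% in these data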
Target sequence (P55210 whole entry D23A/D198A/D206A): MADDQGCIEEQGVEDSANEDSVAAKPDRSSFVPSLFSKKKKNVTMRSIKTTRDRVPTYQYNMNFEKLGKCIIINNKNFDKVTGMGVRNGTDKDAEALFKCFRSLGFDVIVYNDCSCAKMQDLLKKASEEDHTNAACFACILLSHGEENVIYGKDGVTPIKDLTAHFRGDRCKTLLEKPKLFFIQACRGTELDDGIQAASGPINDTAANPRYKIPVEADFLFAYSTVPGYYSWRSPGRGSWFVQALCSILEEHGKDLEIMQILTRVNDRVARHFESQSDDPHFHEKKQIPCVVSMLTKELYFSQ
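signal = Epi-absorbance of released pNA at 405 nm, two timepoints | assay system = Uncleavable procaspase-7 mutant enzyme | reagent = Ac-DEVD-pNA substrate, 400 µM as added | times = 1 h enzyme–compound preincubation and 2 h substrate reaction, both 25 °C | benchmarks = low DMSO alone, high DMSO plus 5 µM PC-7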
bovine MsrA act = bovine methionine sulfoxide reductase A activation; purified bovine MsrA, absorbance read-out; activation, % at 10.6 µM; 360,000 compounds, 0.3% hits; in the data active = activation above about 7.5%;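 also: 0% = vehicle and 100% = reference activator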
MsrA inh confirm = bovine MsrA inhibition, confirmed | shares compounds with MsrA inh | purified bovine MsrA, absorbance read-out | inhibition, % at 15.5 µM | 2,300 compounds, 41% hits;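 also: coupled to thioredoxin reductase with NADPH and selenocystamine and DMSO as substrate; 0% = vehicle only and 100% = full effect of reference inhibitor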
The depositor's hits bear a star; x = not tested or not shown. Rule as the data show it, unless noted: active = inhibition above about 4.5%; inactive = the rest.

SMILES	proCasp3 act	MsrA inh	TbMetRS inhib	procasp7 counter	bovine MsrA act	MsrA inh confirm
COc1cc(OC)cc(-c2oc(=O)c3cc(OC)c(OC)cc3c2C#CCCO)c1	1.3	11.4*	-0.3	9.0	-4.7	7.8*
Cc1ccc(-c2csc3nc(C)n(-n4c(C)ccc4C)c(=O)c23)o1	-3.9	15.3*	-0.4	-5.0	-3.4	12.0*
Cc1cccc(N=C2NC(=O)/C(=C/c3cccn3C)S2)c1	-15.3	-0.6	0.1	-3.5	-1.7	x
COc1ccc(/C(O)=C(\C#N)c2nc3ccccc3n2C)cc1OC	4.8	6.9*	-0.8	-3.6	-6.3	6.0*
Cc1nnc2nc(N)[nH]n2c1=O	x	0.8	x	x	x	x
Oc1ccc(/C=N/Nc2ccc(C(F)(F)F)cn2)cc1	5.3	5.5*	-0.3	4.4	1.0	2.7
Cc1ccc(C(=O)N/N=C\c2cccnc2)s1	5.4	1.6	-0.4	2.9	-1.6	x
COc1cc2c(cc1OC)CN(c1ccc([N+](=O)[O-])cc1Cl)CC2	-3.5	4.8*	4.7	-19.0	-1.1	1.1
O=C(CN1C(=O)S/C(=C\c2cccs2)C1=O)Nc1ccc(C(=O)O)c(O)c1	1.4	5.3*	0.0	-2.3	-5.2	6.0*
C[C@@H]1CN(C(=O)OC(C)(C)C)CCN1c1ccc(N2CC[C@@H](O)C2)c(C#N)c1	x	-0.1	x	x	x	x
CCN(CC)c1ccc(C=Nc2ccc(N(C)C)cc2)c(O)c1	-10.0	5.9*	-0.5	-19.2	-11.5	1.9
CCOC(=O)N/N=C\C=C\c1ccc2c(c1)OCO2	-5.3	7.3*	-0.2	1.7	-4.5	4.7*
N#C/C(=N/Nc1ccc(S(=O)(=O)N2CCOCC2)cc1)C(N)=O	-2.2	6.6*	0.3	-7.3	-3.7	3.4
O=C(Nc1ccc2c(c1)OCO2)c1c(Cl)nc2sccn12	-2.1	10.2*	-0.4	7.8	1.0	3.4
Cc1cccc(Cl)c1NC(=O)N(C)c1ccccc1	x	-0.2	x	x	x	x
COC(=O)C1=C(C)N(Cc2cccc(C(F)(F)F)c2)C(=NCc2ccc3c(c2)OCO3)NC1c1ccccc1C(F)(F)F (centres undefined)	x	-1.8	x	x	x	x
Cn1c(=O)c2c(nc(N/N=C/c3ccco3)n2C)n(C)c1=O	-2.8	6.2*	0.1	-15.7	1.5	6.8*
COc1cccc2c1C(=O)C=C(C)C2=O	-5.8	0.3	0.4	-7.5	4.0	x
Cc1cc2c(c(=O)o1)[C@@]1(C(=O)N(c3ccccc3)c3ccccc31)C1=C(CCCC1=O)O2	x	0.1	x	x	x	x
CC(=O)C1=C(C)N(Cc2ccc(F)cc2)C(=S)NC1c1cccc(F)c1 (centres undefined)	x	-0.2	x	x	x	x
N#C/C(=C/c1ccc(CNS(=O)(=O)c2ccccc2)o1)C(=O)NCc1ccccc1	-4.3	4.8*	-0.1	7.0	-3.2	3.8
COc1ccc(/C=N/NC(=S)Nc2cccc(C(=O)O)c2)cc1OC	4.9	7.6*	-0.3	3.0	-3.4	5.6*
COc1ccc(/C=C/C2=NNC(=O)CC2)cc1	-1.7	5.5*	0.6	-2.9	-6.5	4.7*
O=C1NC(=Nc2ccccc2)c2ccc([N+](=O)[O-])cc21	6.1	-1.2	-0.4	-2.7	5.9	x
CS(=O)(=O)c1ccc(OCCCN2CCC(C(O)(c3ccccc3)c3ccccc3)CC2)cc1	x	1.4	x	x	x	x
O=C(N/N=C/c1ccncc1)c1ccc2c(c1)OCO2	1.9	2.5	0.0	-7.4	-1.3	x
Fc1ccccc1C1CC(c2ccco2)=Nc2ccccc2S1 (centres undefined)	-22.4	4.9*	-0.6	-48.4	3.1	1.2
C[C@@H]1CN([C@H](C)CO)S(=O)(=O)c2ccc(Br)cc2O[C@H]1CN(C)CC1CCOCC1	x	0.1	x	x	x	x
COc1cc(/C=N/NC(=S)Nc2cccc(C(=O)O)c2)cc(OC)c1OC	-8.6	5.1*	-0.3	-0.7	-8.4	4.3
COc1ccc(/C=C(/C#N)C(=O)Nc2ccccc2C)cc1C(=O)O	4.0	5.6*	-0.1	-0.2	-1.7	4.2

Source: PubChem
